ChEMBL document CHEMBL1833955, “Optimization of (arylpiperazinylbutyl)oxindoles exhibiting selective 5-HT₇ receptor antagonist activity” (J Med Chem, 2011)

Tests used:
[1] = target: T1, Adrenergic receptor alpha-1 (Rattus norvegicus, UniProt P15823+P23944+P43140); test: Displacement of [3H]prazosin from alpha1-adrenergic receptor in rat frontal cortex membrane after 45 mins by scintillation spectrometry; assay type: cell membranes
T1 sequence (P15823 whole entry): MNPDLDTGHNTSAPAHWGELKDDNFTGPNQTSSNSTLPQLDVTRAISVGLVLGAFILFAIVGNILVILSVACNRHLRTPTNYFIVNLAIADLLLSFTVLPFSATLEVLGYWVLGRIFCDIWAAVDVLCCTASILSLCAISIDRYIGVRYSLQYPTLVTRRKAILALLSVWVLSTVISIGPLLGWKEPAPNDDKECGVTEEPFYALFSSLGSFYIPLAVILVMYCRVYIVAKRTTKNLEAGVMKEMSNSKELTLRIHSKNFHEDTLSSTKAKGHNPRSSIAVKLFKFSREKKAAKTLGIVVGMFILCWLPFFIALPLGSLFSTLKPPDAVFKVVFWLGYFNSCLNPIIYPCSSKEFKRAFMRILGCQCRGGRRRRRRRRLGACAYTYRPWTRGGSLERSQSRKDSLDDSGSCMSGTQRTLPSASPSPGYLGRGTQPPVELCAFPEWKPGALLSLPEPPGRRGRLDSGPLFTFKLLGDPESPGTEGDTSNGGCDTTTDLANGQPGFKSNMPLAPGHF
T1 sequence (P23944 whole entry): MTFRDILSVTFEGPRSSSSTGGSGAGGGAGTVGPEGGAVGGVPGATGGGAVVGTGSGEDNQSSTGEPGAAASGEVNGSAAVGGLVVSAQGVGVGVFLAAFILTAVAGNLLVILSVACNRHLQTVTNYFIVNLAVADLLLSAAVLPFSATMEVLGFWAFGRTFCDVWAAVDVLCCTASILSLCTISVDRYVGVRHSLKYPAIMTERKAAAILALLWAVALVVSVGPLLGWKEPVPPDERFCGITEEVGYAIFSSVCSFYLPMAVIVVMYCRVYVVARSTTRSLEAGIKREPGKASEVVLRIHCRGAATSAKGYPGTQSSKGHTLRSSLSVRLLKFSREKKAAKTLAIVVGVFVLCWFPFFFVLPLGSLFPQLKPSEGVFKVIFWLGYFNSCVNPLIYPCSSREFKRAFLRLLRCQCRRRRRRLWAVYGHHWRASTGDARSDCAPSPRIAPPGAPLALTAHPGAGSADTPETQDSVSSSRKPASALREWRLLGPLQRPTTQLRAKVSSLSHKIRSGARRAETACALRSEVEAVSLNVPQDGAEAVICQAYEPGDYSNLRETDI
T1 sequence (P43140 whole entry): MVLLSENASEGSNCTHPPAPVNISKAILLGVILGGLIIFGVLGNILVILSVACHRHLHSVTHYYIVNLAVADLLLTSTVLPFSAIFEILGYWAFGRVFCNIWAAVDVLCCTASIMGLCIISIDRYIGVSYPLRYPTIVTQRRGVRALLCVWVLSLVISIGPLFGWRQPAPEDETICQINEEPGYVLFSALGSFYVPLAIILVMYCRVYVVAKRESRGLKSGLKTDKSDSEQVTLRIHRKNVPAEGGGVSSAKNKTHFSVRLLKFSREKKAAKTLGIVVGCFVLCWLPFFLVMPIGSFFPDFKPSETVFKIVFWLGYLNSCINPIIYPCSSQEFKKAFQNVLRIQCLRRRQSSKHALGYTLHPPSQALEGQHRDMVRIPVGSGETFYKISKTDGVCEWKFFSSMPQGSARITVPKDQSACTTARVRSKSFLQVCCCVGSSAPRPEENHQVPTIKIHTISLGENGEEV
Procedure, shortened: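 Rat frontal cortex tissue frozen on dry ice, homogenised in 50 mM Tris-HCl pH 7.7 and washed by centrifugation. [3H]prazosin at 0.6 nM; 10 μM prazosin defines nonspecific binding. 45 min at 25 °C, GF/B filtration, scintillation counting. Triplicates; Ki from two nine-concentration curves fitted to a single-site model.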

[2] = target: T2, 5-hydroxytryptamine receptor 1A (Rattus norvegicus, UniProt P19327); test: Displacement of [3H]8-OH-DPAT from 5-HT1A receptor in rat frontal cortex membrane after 45 mins by scintillation counting; assay type: cell membranes
T2 sequence (P19327 whole entry): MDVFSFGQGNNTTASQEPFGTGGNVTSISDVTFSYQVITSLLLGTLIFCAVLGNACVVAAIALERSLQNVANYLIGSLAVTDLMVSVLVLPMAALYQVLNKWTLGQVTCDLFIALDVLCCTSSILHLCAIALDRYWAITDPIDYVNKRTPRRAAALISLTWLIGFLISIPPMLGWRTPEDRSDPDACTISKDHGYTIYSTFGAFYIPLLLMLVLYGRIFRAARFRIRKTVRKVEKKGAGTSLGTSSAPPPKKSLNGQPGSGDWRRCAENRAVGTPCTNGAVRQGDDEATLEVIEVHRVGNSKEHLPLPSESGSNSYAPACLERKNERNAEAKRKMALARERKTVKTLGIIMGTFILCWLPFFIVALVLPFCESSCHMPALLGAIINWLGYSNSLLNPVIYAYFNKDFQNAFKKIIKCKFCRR
Procedure, shortened: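 Membranes from adult rat frontal cortex, prepared in 50 mM Tris-HCl pH 7.7 with washes and a 37 °C preincubation. Incubation buffer: 6.66 mM CaCl2, 16.66 μM pargyline, 0.166% ascorbic acid. Ligand 1.5 nM [3H]8-OH-DPAT; 10 μM 5-HT defines nonspecific binding. 45 min at 25 °C, GF/B filtration, scintillation counting. Triplicates; Ki from two nine-point curves, single-site fit.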

[3] = target: 5-hydroxytryptamine receptor 7 (Homo sapiens, UniProt P34969); test: Displacement of [3H]CT from human 5-HT7 receptor expressed in CHO cells by scintillation spectrometry; assay type: cell-based
5-hydroxytryptamine receptor 7, sequence (P34969 whole entry): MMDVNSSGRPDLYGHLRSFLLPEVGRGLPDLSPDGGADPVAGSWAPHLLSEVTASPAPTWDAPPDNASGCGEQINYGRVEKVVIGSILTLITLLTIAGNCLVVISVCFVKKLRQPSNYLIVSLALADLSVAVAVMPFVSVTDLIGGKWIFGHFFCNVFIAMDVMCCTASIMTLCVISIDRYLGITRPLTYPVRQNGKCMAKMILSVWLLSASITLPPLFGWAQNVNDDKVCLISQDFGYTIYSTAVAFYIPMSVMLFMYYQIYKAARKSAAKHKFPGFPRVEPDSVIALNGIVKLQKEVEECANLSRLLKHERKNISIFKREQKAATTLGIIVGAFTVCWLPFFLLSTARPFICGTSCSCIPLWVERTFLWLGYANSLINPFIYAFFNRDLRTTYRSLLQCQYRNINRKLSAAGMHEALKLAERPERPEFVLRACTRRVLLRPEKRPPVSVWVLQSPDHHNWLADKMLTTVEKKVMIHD
Procedure, shortened: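 Cloned human 5-HT7 receptor from CHO cells, run under the supplier's recommended conditions with [3H]CT. Nonspecific binding with 25 μM clozapine. Ended by GF/C filtration, then scintillation counting. Ki taken from two nine-concentration displacement curves run in triplicate, single-site fit.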

[4] = target: T3, 5-hydroxytryptamine receptor 1A (Rattus norvegicus) (UniProt P19327); test: Displacement of [3H]8-OH-DPAT from 5-HT1A receptor in rat frontal cortex membrane at 10^-7 M after 45 mins by scintillation counting; assay type: cell membranes
T3 sequence (whole entry): T2 sequence (P19327 whole entry)

[5] = Plasma concentration in NMRI mouse at 3 mg/kg, ip after 30 mins by HPLC-MS/MS analysis; assay type: ADME, organism-based; design: dose 3 mg/kg, route intraperitoneal
Procedure, shortened: (§1)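 Male NMRI mice, 25–30 g, given four compounds together ip as a cassette suspension in 0.4% methyl cellulose (n = 3/dose). After 30 min, vena cava blood and brain collected. Brain homogenised in 4 volumes of water; samples extracted with acetonitrile–water 3:1 and analysed by gradient HPLC-MS/MS against spiked calibrators. Brain/plasma given as percentage.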

[6] = Metabolic stability in human liver microsomes after 60 mins by HPLC-MS/MS analysis; assay type: ADME, Microsome; conditions: read-out: Stability
Procedure, shortened: (§2)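 Test compound at 100 nM final incubated with rat or human liver microsomes (0.33 mg/mL) at 37 °C for 0, 5, 15, 30 and 60 min. Buffer Tris-HCl pH 7.4 with Mg2+ and BSA. Reaction started with NADPH and stopped with ice-cold MeOH. Parent compound measured by HPLC-MS/MS, positive-ion MRM.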

[7] = Metabolic stability in rat liver microsomes after 60 mins by HPLC-MS/MS analysis; assay type: ADME, Microsome; conditions: read-out: Stability; procedure, shortened: as §2
[8] = Plasma concentration in NMRI mouse at 1 mg/kg, ip after 30 mins by HPLC-MS/MS analysis; assay type: ADME, organism-based; design: dose 1 mg/kg, route intraperitoneal; procedure, shortened: as §1
Mus musculus = test: Anxiolytic activity in ip dosed NMRI mouse assessed as behavioral activity administered 30 mins prior to test measured up to 5 mins by light-dark test; assay type: functional; conditions: read-out: MED
Procedure, shortened: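 Male NMRI mice, 25–33 g, housed in the dark, dosed ip 30 min before test. Each mouse placed in the centre of the lit side of an automated two-compartment chamber under a 2-lx light. Activity recorded for 5 min: time in each area, transitions, horizontal and vertical activity. Means ± SEM, one-way ANOVA with Duncan's test; MED reported.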

[9] = Drug level in NMRI mouse brain at 1 mg/kg, ip after 30 mins by HPLC/MS/MS analysis; assay type: ADME, organism-based; design: dose 1 mg/kg, route intraperitoneal; conditions: read-out: Drug uptake; procedure, shortened: as §1
[10] = Drug level in NMRI mouse brain at 3 mg/kg, ip after 30 mins by HPLC/MS/MS analysis; assay type: ADME, organism-based; design: dose 3 mg/kg, route intraperitoneal; conditions: read-out: Drug uptake; procedure, shortened: as §1
[11] = Selectivity ratio of Ki for 5-HT1A receptor in rat frontal cortex membrane to Ki for human 5-HT7 receptor; assay type: cell membranes
[12] = Drug level in NMRI mouse brain at 10 mg/kg, ip after 30 mins by HPLC/MS/MS analysis; assay type: ADME, organism-based; design: dose 10 mg/kg, route intraperitoneal; conditions: read-out: Drug uptake; procedure, shortened: as §1
[13] = Plasma concentration in NMRI mouse at 10 mg/kg, ip after 30 mins by HPLC-MS/MS analysis; assay type: ADME, organism-based; design: dose 10 mg/kg, route intraperitoneal; procedure, shortened: as §1
[14] = Selectivity ratio of Ki for alpha1-adrenergic receptor in rat frontal cortex membrane to Ki for human 5-HT7 receptor; assay type: cell membranes

Row | Compound | Ki [1] [µM] | Ki [2] [µM] | Ki [3] [µM] | further results
1 | O=C1Nc2ccccc2C1CCCCN1CC=C(c2cccc(C(F)(F)F)c2)CC1 (centres undefined) | 0.31 | 0.019 | 0.0111 | –
2 | CCC1(CCCCN2CCC(c3ccc(F)cc3)CC2)C(=O)Nc2ccccc21 (centres undefined) | 0.029 | – | 0.0069 | inhibition [4]: 11%
3 | CCC1(CCCCN2CC=C(c3cccc(Cl)c3)CC2)C(=O)Nc2ccc(F)cc21 (centres undefined) | 0.14 | 0.123 | 0.052 | –
4 | CCC1(CCCCN2CCN(c3cccc(Cl)c3)CC2)C(=O)Nc2c1cc(Cl)c(F)c2Cl (centres undefined) | 0.097 | 0.68 | 0.072 | –
5 | CCC1(CCCCN2CCN(c3ccc(Cl)cc3)CC2)C(=O)Nc2ccc(F)cc21 (centres undefined) | 0.19 | – | – | concentration at 0.5 h [5]: 211 nM; remaining at 1 h [6]: 36%; remaining at 1 h [7]: 17%; concentration at 0.5 h [8]: 44 nM; minimal effective dose (Mus musculus): > 10 mg/kg; concentration at 0.5 h [9]: 51 nM; concentration at 0.5 h [10]: 186 nM; Ratio Ki [11]: > 100; concentration at 0.5 h [12]: 342 nM; concentration at 0.5 h [13]: 271 nM; inhibition [4]: 9%; Ratio Ki [14]: 68
6 | CCC1(CCCCN2CCN(c3ccc(Cl)cc3)CC2)C(=O)Nc2cc(F)c(Cl)cc21 (centres undefined) | 0.191 | – | 0.01 | remaining at 1 h [6]: 10%; remaining at 1 h [7]: 18%; Ratio Ki [11]: > 100; inhibition [4]: 0%; Ratio Ki [14]: 19
7 | CCC1(CCCCN2CCN(c3ccccc3OC)CC2)C(=O)Nc2ccccc21 (centres undefined) | 0.027 | 0.0098 | – | –

Second part, led by results:

Row | Ki [1] [µM] | Ki [2] [µM] | Ki [3] [µM] | Compound | further results
8 | 0.046 | 0.111 | – | CCC1(CCCCN2CCN(c3cccc(Cl)c3)CC2)C(=O)Nc2ccc(F)cc21 (centres undefined) | –
9 | 0.033 | 0.099 | 0.0168 | O=C1Nc2cc(F)ccc2C1CCCCN1CCN(c2ccccn2)CC1 (centres undefined) | –
10 | 0.13 | 0.056 | 0.0109 | O=C1Nc2ccccc2C1CCCCN1CCN(c2ccccn2)CC1 (centres undefined) | –
11 | – | 0.073 | 0.011 | CCC1(CCCCN2CCN(c3cccc(F)c3)CC2)C(=O)Nc2ccccc21 (centres undefined) | –
12 | 0.15 | 0.055 | 0.004 | CCC1(CCCCN2CCN(c3ccccn3)CC2)C(=O)Nc2ccccc21 (centres undefined) | –
13 | 0.02 | – | 0.047 | O=C1Nc2ccc(F)cc2C1CCCCN1CCN(c2ccccc2)CC1 (centres undefined) | –
